Measurements collected from several papers.
Each line is one published result; the experiments were not run side by side. ≈ marks a conversion by molar mass, not a printed value.

| Compound | target or system | assay | test system | setting | endpoint | result |
| --- | --- | --- | --- | --- | --- | --- |
| N.N.[Cl][Pt][Cl] | CA46 | cell growth or viability, ATP luminescence | – | 10 µM, 72 h | inhibition | 95% |
| NNC(=O)c1ccncc1 | Mycobacterium tuberculosis variant bovis BCG | microbial growth | BCG | – | MIC90 | 0.24 µg/mL (≈ 1.75 µM) |
| [H]/N=C(/N)N[C@H]1[C@H](O)[C@@H](O)[C@H](O[C@@H]2O[C@@H](C)[C@](O)(C=O)[C@H]2O[C@@H]2O[C@@H](CO)[C@H](O)[C@@H](O)[C@@H]2NC)[C@@H](N/C(N)=N\[H])[C@@H]1O | Klebsiella pneumoniae | microbial growth, broth dilution | ATCC43816 | – | MIC | 2 µg/mL (≈ 3.44 µM) |
| N#Cc1nc[n]([Au][PH](c2ccccc2)(c2ccccc2)c2ccccc2)c1C#N | IMR-90 | cell growth or viability, MTT | – | 48 h | IC50 | 64 µM |
| C[C@@H](O)[C@H]1C(=O)N2C(C(=O)O)=C(S[C@@H]3CN[C@H](C(=O)N(C)C)C3)[C@H](C)[C@H]12 | Klebsiella pneumoniae | microbial growth | ATCCBAA1705 | drug-resistant strain | MIC | > 8 µg/mL |
| Clc1nc[n]([Au][PH](c2ccccc2)(c2ccccc2)c2ccccc2)c1Cl | IMR-90 | cell growth or viability, MTT | – | 48 h | IC50 | 54.9 µM |
| NCC[C@H](O)C(=O)N[C@@H]1C[C@H](N)[C@@H](O[C@H]2O[C@H](CN)[C@@H](O)[C@H](O)[C@H]2O)[C@H](O)[C@H]1O[C@H]1O[C@H](CO)[C@@H](O)[C@H](N)[C@H]1O | Mycobacterium tuberculosis variant bovis BCG | microbial growth | BCG | – | MIC50 | 0.32 µg/mL (≈ 0.546 µM) |
| c1ccc([Se][Au]=[c]2n(C3CCCCC3)ccn2C2CCCCC2)cc1 | HT-29 | cell growth or viability, crystal violet | – | – | IC50 | 1.1 µM |
| C[C@H]1COc2c(N3CCN(C)CC3)c(F)cc3c(=O)c(C(=O)O)cn1c23 | Klebsiella pneumoniae | microbial growth | ATCCBAA1705 | drug-resistant strain | MIC | > 8 µg/mL |
